Consider 5 molecules from ChEMBL document CHEMBL1649405, “Structure-activity relationships study of 6-chloro-4-(2-chlorophenyl)-3-(2-hydroxyethyl) quinolin-2(1H)-one derivatives as novel non-nucleoside anti-hepatitis B virus agents” (Eur J Med Chem, 2011).

The structures appear in SMILES notation. Activity calls are given as the source filed them. The calls are words filed in the database; no cut-off is given here. Bounds are passed on as bounds.

Data set [1] relates to Hepatitis B virus. As to the kind of experiment: Antiviral activity against Hepatitis B virus infected in human HepG2(2.2.15) cells assessed as inhibition of viral surface antigen secretion after 6 days by ELISA. The class given is functional, organism-based. Particulars: HepG2 2.2.15, 144 h. In a few lines:
(§1)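 HepG 2.2.15 cells in DMEM with 10% FBS, 37 °C, 5% CO2. Treated for 6 days with refeeding every other day. Culture medium centrifuged at 6000 g to clear debris. HBeAg or HBsAg measured by quantitative ELISA on a microplate reader. IC50 = concentration giving 50% inhibition of secretion. Mean of two independent experiments.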

The subject of data set [2] is Hepatitis B virus. Briefly: Antiviral activity against Hepatitis B virus infected in human HepG2(2.2.15) cells assessed as inhibition of viral e antigen secretion after 6 days by ELISA. It is filed as functional, organism-based. The following applies: HepG2 2.2.15, 144 h. Summed up:
as §1

The nature of data set [3]: Cytotoxicity against human HepG2(2.2.15) cells. The class given is cell-based. Summed up:
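HepG 2.2.15 cells in DMEM with 10% FBS, 37 °C, 5% CO2. CC50 = concentration killing 50% of cells. Mean of two independent experiments.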

The nature of data set [4]: Selectivity index, ratio of CC50 for human HepG2(2.2.15) cells to IC50 for Hepatitis B virus infected in human HepG2(2.2.15) cells assessed as inhibition of viral surface antigen secretion. It is filed as functional. Summed up:
(§2)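 Ratio of CC50 in HepG 2.2.15 cells to the IC50 for HBeAg or HBsAg secretion. Both values come from ELISA and cytotoxicity runs on the same cell line. Each input is the mean of two independent experiments.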

Data set [5] in a line: Selectivity index, ratio of CC50 for human HepG2(2.2.15) cells to IC50 for Hepatitis B virus infected in human HepG2(2.2.15) cells assessed as inhibition of viral e antigen secretion. It is filed as functional. In a few lines:
as §2

The test system of data set [6] is Hepatitis B virus. Briefly: Antiviral activity against Hepatitis B virus infected in human HepG2(2.2.15) cells assessed as inhibition of viral DNA replication after 6 days by PCR analysis. It is filed as functional, organism-based. Summed up:
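HepG 2.2.15 cells in DMEM with 10% FBS, 5 mM L-glutamine, penicillin/streptomycin, 37 °C, 5% CO2; seeded 5 × 10^5 per well, medium changed every 2 days. Compound added after 6 days, refed every other day for 6 more days. HBV DNA by real-time PCR against a cloned HBV plasmid standard series. IC50 = 50% inhibition. Mean of two independent experiments.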

Data set [7] has as its system Nucleic Acid. Briefly: Increase of enhancer 1 transcriptional activity in HBV infected in human HepG2(2.2.15) cells transfected with pGL3 at 0.02 mM by luciferase reporter gene assay relative to mock-treated control. The class given is cell-based. Particulars: Hepatitis B virus. Summed up:
(§3)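 HepG2 cells transfected with pGL3-based firefly luciferase constructs carrying HBV promoter or enhancer elements; pGL3 Basic as control, phRL-CMV Renilla as internal control. Treated with 0.02 mM; read by dual-luciferase assay. Fold activity = treated promoter activity / mock-treated activity. Triplicate samples.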
(A reporter such as luciferase makes a cellular process visible.)

In data set [8] the test system is Nucleic Acid. Briefly: Increase of enhancer 2 transcriptional activity in HBV infected in human HepG2(2.2.15) cells transfected with pGL3 at 0.02 mM by luciferase reporter gene assay relative to mock-treated control. Particulars: Hepatitis B virus. The class given is cell-based. In a few lines: as §3
For data set [9], the system named is Nucleic Acid. As to the kind of experiment: Increase of core/pregenomic factor transcriptional activity in HBV infected in human HepG2(2.2.15) cells transfected with pGL3 at 0.02 mM by luciferase reporter gene assay relative to mock-treated control. Particulars: Hepatitis B virus. The class given is cell-based. Summed up:
as §3

Data set [10] concerns Nucleic Acid. Briefly: Increase of X promoter transcriptional activity in HBV infected in human HepG2(2.2.15) cells transfected with pGL3 at 0.02 mM by luciferase reporter gene assay relative to mock-treated control. The following applies: Hepatitis B virus. The class given is cell-based. Summed up:
as §3

Data set [11] relates to Nucleic Acid. As to the kind of experiment: Increase of preS1 promoter transcriptional activity in HBV infected in human HepG2(2.2.15) cells transfected with pGL3 at 0.02 mM by luciferase reporter gene assay relative to mock-treated control. Particulars: Hepatitis B virus. The class given is cell-based. In a few lines: as §3
A short description of data set [12]: Cytotoxicity against human HepG2(2.2.15) cells assessed as cell viability at 0.02 mM after 48 hrs by MTT assay. It is filed as cell-based. Particulars: read-out: Activity. A general note: Formazan colour is commonly taken as a measure of viable cells.
Data set [13] is described as follows: Cytotoxicity against human HepG2(2.2.15) cells assessed as cell viability at 0.02 mM after 72 hrs by MTT assay. Particulars: read-out: Activity. The class given is cell-based.
The test system of data set [14] is Nucleic Acid. Briefly: Inhibition of preS2 promoter transcriptional activity in human HepG2 cells transfected with pGL3 at 0.02 mM by luciferase reporter gene assay relative to mock-treated control. The following applies: Hepatitis B virus.
Setting [15] is: Hepatitis B virus, HepG2 2.2.15, 144 h, read-out: IC50.

As for `COc1cccc(/C=C/C(=O)OCCc2c(-c3ccccc3Cl)c3cc(Cl)ccc3[nH]c2=O)c1`, the IC50 – broadly, the midpoint of a concentration-inhibition curve – with Hepatitis B virus [1] was 10 µM; in the data set on Hepatitis B virus [2], 26 µM; in the data set on Hepatitis B virus [6] (setting [15]), 45 µM. Also, the CC50 (as a rule, the concentration that lowers cell viability or growth by half) in data set [3] is more than 1300 µM. Also, the figures for the “Selectivity Index” value in data set [4] and in data set [5] were more than 135 and more than 51, respectively. The fold change (FC) in the data set on Nucleic Acid [7] stood at 12; with Nucleic Acid [8] it was 14; with Nucleic Acid [9] it was 4; in the data set on Nucleic Acid [10] it was 4; in the data set with Nucleic Acid [11], 4. In [12], the viability at 48 h, 20 µM came out at 95.2%. Also, the viability at 72 h, 20 µM in data set [13] was found to be 80.4%. In the data set with Nucleic Acid [14], the inhibition entry was “Active”.

For the molecule `COc1cccc(/C=C/C(=O)OCc2c(-c3ccccc3Cl)c3cc(Cl)ccc3[nH]c2=O)c1`, the IC50 amounted to 11 µM in the data set with Hepatitis B virus [1], 18 µM in the data set on Hepatitis B virus [2] and 160 µM in the data set with Hepatitis B virus [6] (setting [15]). Besides, the CC50 in data set [3] was more than 1800 µM. Besides, the “Selectivity Index” value is reported as more than 170 in [4] and more than 100 in data set [5].

Take `COc1ccc(/C=C/C(=O)OCCc2c(-c3ccccc3Cl)c3cc(Cl)ccc3[nH]c2=O)cc1`: the IC50 with Hepatitis B virus [1] is 490 µM; with Hepatitis B virus [2], 48 µM; with Hepatitis B virus [6] (hepg2 2.2.15), “Not Active”. In data set [3], this molecule returned a CC50 of more than 1200 µM. The “Selectivity Index” value in [4] is recorded as more than 2.5; in data set [5] it was more than 25.

As to `O=C(/C=C/c1cccc(F)c1)OCCc1c(-c2ccccc2Cl)c2cc(Cl)ccc2[nH]c1=O`, the results for the IC50 in the data set with Hepatitis B virus [1], with Hepatitis B virus [2] and in the data set on Hepatitis B virus [6] (setting [15]) were 33 µM, 27 µM and 110 µM, respectively. For the same molecule, the CC50 in data set [3] is more than 1600 µM. Besides, the figures for the “Selectivity Index” value in [4] and in data set [5] were more than 48 and more than 58, respectively.

With `COc1cccc(/C=C/C(=O)OCCCc2c(-c3ccccc3Cl)c3cc(Cl)ccc3[nH]c2=O)c1`, the IC50 in the data set on Hepatitis B virus [1] was 20 µM; in the data set with Hepatitis B virus [2], 28 µM; in the data set on Hepatitis B virus [6] (hepg2 2.2.15), “Not Active”. The molecule also had a CC50 in data set [3] of more than 1100 µM. For the same molecule, the “Selectivity Index” value in [4] was more than 55; in data set [5], more than 39.
